Test results from ChEMBL document CHEMBL1153861, “Synthesis, optimization and structure-activity relationships of 3,5-disubstituted isoxazolines as new anti-tuberculosis agents” (2009).
Converted amounts (≈) assume the structure as drawn. The source made the active and inactive calls. No cut-off for these calls is given here.

Tests used:
Streptococcus pneumoniae = experiment: Antimicrobial activity against Streptococcus pneumoniae; type: functional, organism-based
Staphylococcus aureus = experiment: Antimicrobial activity against Staphylococcus aureus; type: functional, organism-based
[1] = system: Mycobacterium tuberculosis; experiment: Antitubercular activity against Mycobacterium tuberculosis H37Rv; type: functional
Outline: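 Broth microdilution against M. tuberculosis H37Rv; MIC read by visual inspection of growth.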

Escherichia coli = experiment: Antimicrobial activity against Escherichia coli; type: functional, organism-based

Compound | Activity (Streptococcus pneumoniae) | Activity (Staphylococcus aureus) | MIC [1] [µg/mL] | Activity (Escherichia coli)
CCCCOC(=O)N1CCN(c2ccc(C3CC(C(=O)OCC)=NO3)cc2)CC1 (stereo unspecified) | inactive | inactive | 0.8 (≈ 1.98 µM) | inactive
CCOC(=O)C1=NOC(c2ccc(N3CCN(Cc4ccc([N+](=O)[O-])cc4)CC3)cc2)C1 (stereo unspecified) | inactive | inactive | 0.8 (≈ 1.82 µM) | inactive
Cc1nnc(C2=NOC(c3ccc(N4CCN(Cc5ccccc5)CC4)cc3)C2)o1 (stereo unspecified) | inactive | inactive | 200 (≈ 496 µM) | inactive
CCOC(=O)C1=NOC(c2ccc(N3CCNCC3)cc2)C1 (stereo unspecified) | inactive | inactive | 50 (≈ 165 µM) | inactive
CCOC(=O)C1=NOC(c2ccc(N3CCN(C(=O)OCC)CC3)cc2)C1 (stereo unspecified) | inactive | inactive | 1.56 (≈ 4.16 µM) | inactive
O=C(O)C1=NOC(c2ccc(N3CCN(Cc4ccccc4)CC3)cc2)C1 (stereo unspecified) [listing 1 of 2 here] | inactive | inactive | – | inactive
O=C([O-])C1=NOC(c2ccc(N3CCN(Cc4ccccc4)CC3)cc2)C1.[Li+] (stereo unspecified) | – | – | 100 | –
CCOC(=O)C1=NOC(c2ccc(N3CCCCC3)cc2)C1 (stereo unspecified) | inactive | inactive | 6.25 (≈ 20.7 µM) | inactive
NCC1=NOC(c2ccc(N3CCN(Cc4ccccc4)CC3)cc2)C1 (stereo unspecified) | inactive | inactive | 200 (≈ 571 µM) | inactive
CCOC(=O)C1=NOC(c2ccc(-c3ccc(C=O)cc3)cc2)C1 (stereo unspecified) | inactive | inactive | 6.25 (≈ 19.3 µM) | inactive
NNC(=O)C1=NOC(c2ccc(N3CCN(Cc4ccccc4)CC3)cc2)C1 (stereo unspecified) | inactive | inactive | 50 (≈ 132 µM) | inactive
NCC1=NOC(c2ccc(N3CCOCC3)cc2)C1 (stereo unspecified) | inactive | inactive | > 200 | inactive
CCCCCCNC(=O)N1CCN(c2ccc(C3CC(C(=O)OCC)=NO3)cc2)CC1 (stereo unspecified) | inactive | inactive | 0.4 (≈ 0.929 µM) | inactive
CCOC(=O)C1=NOC(c2ccc(-c3ccc(OC)c(F)c3)cc2)C1 (stereo unspecified) | inactive | inactive | 3.12 (≈ 9.1 µM) | inactive
CCOC(=O)C1=NOC(c2ccc(-c3ncon3)cc2)C1 (stereo unspecified) | inactive | inactive | 50 (≈ 174 µM) | inactive
O=C(O)C1=NOC(c2ccc(N3CCN(Cc4ccccc4)CC3)cc2)C1 (stereo unspecified) [listing 2 of 2 here] | – | – | > 200 | –
COC(=O)C1=NOC(c2ccc(N3CCN(Cc4ccccc4)CC3)cc2)C1 (stereo unspecified) | inactive | inactive | 1.56 (≈ 4.11 µM) | inactive
CCOC(=O)C1=NOC(c2ccc(N3CCN(C(=O)OC(C)(C)C)CC3)cc2)C1 (stereo unspecified) | inactive | inactive | 0.8 (≈ 1.98 µM) | inactive
CCOC(=O)C1=NOC(c2ccc(N3CCN(C(=O)Nc4ccccc4)CC3)cc2)C1 (stereo unspecified) | inactive | inactive | 6.25 (≈ 14.8 µM) | inactive
OCC1=NOC(c2ccc(N3CCN(Cc4ccccc4)CC3)cc2)C1 (stereo unspecified) | inactive | inactive | 200 (≈ 569 µM) | inactive
C=CCN1CCN(c2ccc(C3CC(C(=O)OCC)=NO3)cc2)CC1 (stereo unspecified) | inactive | inactive | 6.25 (≈ 18.2 µM) | inactive
[N-]=[N+]=NCC1=NOC(c2ccc(N3CCOCC3)cc2)C1 (stereo unspecified) | inactive | inactive | 200 (≈ 696 µM) | inactive
